OX1R antag-1 = antagonists of human orexin 1 receptor | inhibition, % at 5 µM | CHO/OX1R cells, Fluo-8 calcium fluorescence, orexin A | O43613 | 330,000 compounds, 0.43% hits;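 active means inhibition above its plate's threshold, mean inhibition of all tested compounds on the plate plus 3 SD, cut at about 37% in these data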
TAAR1 antag = antagonists of human TAAR1. AID 624466. inhibition, % at 3 µM. CHO RD-HGA16 TAAR1, Fluo-8 calcium fluorescence, antagonist. 360,000 compounds, 1.5% hits. Q96RJ0;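 active means inhibition above a per-plate cutoff, the mean inhibition of test compounds on that plate plus 3 SD, cut at about 49% in these data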
Target sequence (Q96RJ0 whole entry, looked up): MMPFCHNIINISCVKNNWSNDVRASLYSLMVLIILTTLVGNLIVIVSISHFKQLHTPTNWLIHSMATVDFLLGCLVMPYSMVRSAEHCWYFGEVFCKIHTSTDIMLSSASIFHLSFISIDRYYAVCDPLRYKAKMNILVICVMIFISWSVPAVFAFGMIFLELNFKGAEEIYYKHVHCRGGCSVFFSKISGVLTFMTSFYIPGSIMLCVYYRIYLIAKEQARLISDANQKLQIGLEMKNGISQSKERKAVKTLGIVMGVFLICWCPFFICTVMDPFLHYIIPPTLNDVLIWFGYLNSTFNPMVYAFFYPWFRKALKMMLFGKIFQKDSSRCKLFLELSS
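Assay system: RD-HGA16 CHO cells with stable hTAAR1 and Gα16 / Reagent: EC80 β-phenethylamine stimulus / Doses: 3 µM, single point / Timing: dye loading 75 min at 37 °C, then 30 min room temperature / Measured by: Fluo-8 intracellular calcium dye fluorescence, real-time kinetic reads / Controls: vehicle wells and EC80 agonist wells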
CHO parental Ca = counter-screen: ATP calcium response change in parental CHO cells; parental CHO-K1, ATP-induced calcium, Fluo-8 fluorescence; inhibition, % at 5.6 µM; 330,000 compounds, 0.63% hits;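 active means inhibition above that plate's mean sample inhibition plus 3 SD, cut at about 26% in these data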
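Assay system – parental CHO cells · Reagent – ATP stimulus · Detection – intracellular calcium via Fluo-8 no-wash fluorescent dye · Evaluation – percent inhibition of ATP-evoked calcium rise, normalized to controls · Controls – ATP wells versus no-ATP DMSO wells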
GPR7 antag = blocks human GPR7 receptor signaling; P48145; GPR7-expressing cells, fluorescence antagonist assay; inhibition, % at 4.4 µM; 290,000 compounds, 1.1% hits; AID 1861; in the data active means inhibition above about 16%, passing the limit was not always enough;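 further: cells stimulated with the agonist NPW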
Target sequence (P48145 whole entry, looked up): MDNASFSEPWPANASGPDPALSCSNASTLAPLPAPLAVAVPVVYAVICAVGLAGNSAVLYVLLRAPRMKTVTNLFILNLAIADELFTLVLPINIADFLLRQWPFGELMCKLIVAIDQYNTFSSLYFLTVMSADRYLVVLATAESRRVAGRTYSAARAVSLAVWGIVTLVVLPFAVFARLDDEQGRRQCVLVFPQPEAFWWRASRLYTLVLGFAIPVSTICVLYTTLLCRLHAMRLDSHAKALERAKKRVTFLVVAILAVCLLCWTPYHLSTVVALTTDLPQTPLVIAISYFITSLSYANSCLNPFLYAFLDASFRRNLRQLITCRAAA
OX1R antag-2 = blocks the human orexin 1 receptor; O43613; OX1R-expressing cells, FRET antagonist read-out; inhibition, % at 6.6 µM; 330,000 compounds, 1.8% hits; AID 485270; in the data active means inhibition mostly above about 38%, no sharp cut-off; inactive means mostly below about 40%
TAAR1 agonist = agonists of human TAAR1. activation, % at 3 µM. CHO RD-HGA16 TAAR1, Fluo-8 calcium fluorescence; vehicle wells 0%, saturating PEA agonist 100%. AID 624467. 360,000 compounds, 0.99% hits. Q96RJ0;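 active means activation above the mean activation of all test compounds in the run plus 3 SD, cut at about 38% in these data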
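Signal – calcium-sensitive Fluo-8 signal, excitation 470-495, emission 515-575 nm · System – RD-HGA16 (CHO) cells co-expressing Gα16 and hTAAR1 · Incubation – 17-24 h seeding, 75 min 37 °C dye, 30 min RT · Compound dosing – 3 µM single concentration · Repeats – no replicates (n 1)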
GPR7 antag cf = human GPR7 antagonism, confirmation assay. inhibition, % at 4.4 µM. 2,400 compounds, 52% hits. GPR7-expressing cells, calcium fluorescence antagonist mode. shares compounds with GPR7 antag; in the data active means inhibition above about 24%;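 further: stimulated with the GPR7 agonist NPW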
MCHR1 antagonist = antagonizes human MCHR1, a GPR7 antagonist counter-screen. shares compounds with GPR7 antag. AID 2148. MCHR1-expressing cells, fluorescence antagonist assay. 2,400 compounds, 62% hits. inhibition, % at 4.4 µM; in the data active means inhibition above about 22%
A number is an active result; . = inactive; / = no result shown. In the library only some 4.6% were active in any assay of this set; here they are far more common.

SMILES	OX1R antag-1	TAAR1 antag	CHO parental Ca	GPR7 antag	OX1R antag-2	TAAR1 agonist	GPR7 antag cf	MCHR1 antagonist
CCCOc1ccc(-c2c(C(=O)N/N=C/c3ccc(OCC)cc3)nnn2-c2nonc2N)cc1	.	.	.	.	.	.	/	/
CNCc1ccc(OCc2ccccc2)c(OC)c1	.	.	.	.	.	.	/	/
COc1ccc(S(=O)(=O)NCc2ccc(C)cc2)cc1	.	.	.	.	.	.	/	/
CCc1ccccc1NC(=O)COc1ccc(C(=S)N2CCCC2)cc1	.	.	.	23.5	45.8	.	.	.
COC(=O)CSc1nc2ccc(NC(=O)CSc3nnnn3Cc3ccccc3)cc2s1	51	.	51	37	.	.	64	55
O=C(COC(=O)CCc1c[nH]c2ccccc12)Nc1cc([N+](=O)[O-])ccc1Cl	.	.	.	.	.	.	/	/
O=C(Nc1ccc(F)cc1)c1cccc(N2C(=O)C3C4C=CC(C5CC45)C3C2=O)c1 (stereo not drawn)	.	.	.	26	.	.	24	45
CC(C)CC(=O)N1CCN(c2ccc([N+](=O)[O-])c(NCc3ccccc3)c2)CC1	.	.	.	36	.	.	26	45
COc1ccc(OCC(O)Cn2c(=N)n(CCN3CCCCC3)c3ccccc32)cc1 (stereo not drawn)	.	.	.	29	.	.	.	23
O=C(CN1C(=O)NC(Cc2c[nH]c3ccccc23)C1=O)NCCc1ccc(F)cc1 (stereo not drawn)	.	.	.	.	.	.	/	/
COc1ccc(OCc2nnc(SCC(=O)Nc3ccccc3F)o2)cc1	.	.	.	.	.	.	/	/
COCCn1c(Cc2ccccc2)nnc1SCc1ccc([N+](=O)[O-])cc1	.	.	.	.	.	.	/	/
O=C1NC(=S)S/C1=C\c1coc2ccc(O)cc2c1=O	.	.	.	21.0	.	.	.	.
CNC(=O)COc1ccc2oc3c(c2c1)CCCC3	.	.	.	.	.	.	/	/
Cc1c(Cl)sn(-c2ccc(Cl)cc2)c1=O	/	61	/	25	/	.	73	91
COc1ccc(CNS(=O)(=O)c2ccc(S(=O)(=O)NC3CC3)cc2)cc1	.	.	.	27	.	.	.	.
Cc1ccc2nc(C)c3c(c2c1)N(c1ccc(F)cc1)CC3	.	.	.	35	.	.	42	31
O=C(O)CCC(C(=O)O)N1C(=O)C2C3CCC(C3)C2C1=O (stereo not drawn)	/	.	/	/	/	.	/	/
CN1CCCC(CN2c3ccccc3Sc3ccccc32)C1 (stereo not drawn)	.	.	.	35.2	.	.	51.1	33.9
Cc1ccc(-c2nc3ncccc3o2)cc1NC(=O)c1cc2ccccc2o1	.	.	.	.	.	.	/	/
CC(=O)Nc1ccc(NC(=O)COC(=O)C2c3ccccc3Oc3ccccc32)cc1	/	.	/	23	/	.	.	.
O=C(Nc1ccccc1)N1CCN(c2ccccc2)CC1	/	.	/	/	/	.	/	/
Cc1ccc(C(O)(C(=O)NN(C(=O)c2ccccc2)c2ccccc2)c2ccc(C)cc2)cc1	.	.	.	36	.	.	39	23
O=C(Nc1ccc(S(=O)(=O)N2CCCCC2)cc1)c1ccc(CN2CCc3ccccc3C2)cc1	.	.	47	25	.	.	49	57
COCCNc1cnn(-c2ccccc2)c(=O)c1Cl	.	.	.	24.1	.	.	.	.
SMILES	OX1R antag-1	TAAR1 antag	CHO parental Ca	GPR7 antag	OX1R antag-2	TAAR1 agonist	GPR7 antag cf	MCHR1 antagonist
COc1ccc2c(Cl)c(C(=O)N/N=C3\CCCC(=O)C3)sc2c1	.	.	.	24.3	.	.	.	27.7
COc1ccc([N+](=O)[O-])cc1N(CC(O)CN(CC(C)C)CC(C)C)S(=O)(=O)c1ccccc1 (stereo not drawn)	.	.	.	34	.	.	45	54
COc1ccc(CC(=O)O/N=C(\N)c2ccccn2)cc1OC	/	.	/	24	/	.	.	.
Cc1cc(Cl)c(S(=O)(=O)N2CCCCCC2)cc1OCC(=O)NC1CCCCC1	.	.	78.2	31.5	.	.	61.3	58.2
COc1cccc(-c2nc(NCC3CCCO3)c3ccccc3n2)c1O (stereo not drawn)	.	.	.	.	.	.	/	/
COc1ccc(-c2csc(NC(C)=O)n2)cc1OC	.	.	.	.	.	.	/	/
COc1cccc(Cn2cccc(NC(=O)Nc3cccc(C#N)c3)c2=O)c1	.	.	.	26.8	.	.	25.6	66.7
CC1Cc2ccccc2N1C(=O)COC(=O)c1ccc(N(C)C)cc1 (stereo not drawn)	.	.	.	/	.	.	/	/
O=C(NN=C1CCCC1)c1ccccc1OCCOc1ccccc1	.	.	.	22.1	.	.	.	27.4
Cc1ccc(C(=O)NC2CCCc3ccccc32)cc1[N+](=O)[O-] (stereo not drawn)	.	.	.	34	.	.	25	55
CC(=O)N1c2ccc(S(=O)(=O)N3CCC(C(=O)Nc4cccc(Cl)c4)CC3)cc2CC1C (stereo not drawn)	.	.	.	31.2	.	.	.	47.1
O=C(CNCc1ccc(F)cc1)Nc1ccccc1[N+](=O)[O-]	.	.	.	.	.	.	/	/
O=C(O)CCC(=O)N1CCN(S(=O)(=O)c2cccs2)CC1	.	.	.	.	.	.	/	/
COc1ccc(-c2cc(C(=O)Nc3ccccc3SC)no2)cc1OC	.	.	.	.	.	.	/	/
COC(=O)[C@@H](NC(=O)c1ccc2c(c1)S(=O)(=O)c1ccccc1C2=O)C(C)C	.	.	.	22	73	.	.	.
CC(=O)N1CCN(S(=O)(=O)c2cccc(C(=O)Nc3ccc(C)cn3)c2)CC1	.	.	.	.	.	.	/	/
C(=N/n1c2ccccc2c2ccccc21)/c1ccco1	.	.	.	26	.	.	.	.
CN(C)C(=O)COc1ccc2c(-c3ccccc3)cc(=O)oc2c1	/	.	/	.	/	.	/	/
CCOC(=O)CSc1nc(Cc2ccccc2)nc2ccccc12	.	.	.	.	.	.	/	/
CCCCNc1cnn(-c2ccccc2)c(=O)c1Cl	.	.	.	.	.	.	/	/
COc1ccc(OCCCC(=O)ON=C(N)c2ccccc2Cl)cc1	.	.	.	/	.	.	/	/
CC(NC(=O)Cc1cccc(C(F)(F)F)c1)c1ccc(F)cc1 (stereo not drawn)	.	.	.	27	.	.	.	.
